Data reported in ChEMBL document CHEMBL4819109, “Discovery of boronic acid-based potent activators of tumor pyruvate kinase M2 and development of gastroretentive nanoformulation for oral dosing” (Bioorg Med Chem Lett, 2021).
Activity calls are given as the source filed them. The calls are words filed in the database; no cut-off is given here.

Columns and labels:
[1] = Growth inhibition of human BCL2 Jurkat cells by MTT assay; assay type: functional
Method in brief: (§1)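 Cells were treated with varying compound concentrations and viability was read by MTT assay. IC50 values are reported ± error. Normal fibroblasts were tested alongside.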

[2] = system: COLO 201; assay: Growth inhibition of human Colo-201 cells by MTT assay; assay type: functional, cell-based; method in brief: as §1
[3] = system: MCF7; assay: Growth inhibition of human MCF7 cells by MTT assay; assay type: functional, cell-based; method in brief: as §1
[4] = system: MDA-MB-231; assay: Growth inhibition of human MDA-MB-231 cells by MTT assay; assay type: functional, cell-based; method in brief: as §1
[5] = molecular target: T1, Pyruvate kinase PKM (Homo sapiens, UniProt P14618); assay: Activation of PKM2 (unknown origin) by pyruvate kinase-lactate dehydrogenase coupled assay
Target sequence in this assay (P14618 whole entry): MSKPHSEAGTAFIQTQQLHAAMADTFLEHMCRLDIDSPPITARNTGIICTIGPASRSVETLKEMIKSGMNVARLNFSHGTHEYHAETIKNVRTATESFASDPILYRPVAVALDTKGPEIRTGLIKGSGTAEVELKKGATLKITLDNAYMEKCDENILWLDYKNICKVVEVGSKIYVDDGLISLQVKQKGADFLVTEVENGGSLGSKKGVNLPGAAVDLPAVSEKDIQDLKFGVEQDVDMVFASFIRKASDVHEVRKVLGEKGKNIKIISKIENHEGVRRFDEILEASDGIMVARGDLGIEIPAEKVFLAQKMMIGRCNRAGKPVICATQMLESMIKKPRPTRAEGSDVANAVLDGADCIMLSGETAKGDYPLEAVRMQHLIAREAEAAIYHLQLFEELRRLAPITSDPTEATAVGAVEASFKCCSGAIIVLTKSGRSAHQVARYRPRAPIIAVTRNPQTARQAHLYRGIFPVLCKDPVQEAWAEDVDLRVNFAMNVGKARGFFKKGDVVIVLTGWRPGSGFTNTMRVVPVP

[6] = Growth inhibition of human Mesenchymal stem cells by MTT assay; assay type: tissue-based; method in brief: as §1
[7] = molecular target: T1, Pyruvate kinase PKM; assay: Activation of […] in human MCF7 cells assessed as increase in tetramer formation at 100 nM measured after 48 hrs by DSS cross linker assay; assay type: cell-based; details: filed as activator
Method in brief: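 MCF-7 cells exposed to 100 nM for 48 h, then cross-linked with disuccinimidyl suberate (DSS). Tetrameric PKM2 was read as the 250 kDa band and compared with untreated MCF-7 control cells.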
Target sequence in this assay (P14618 2-531 limits assumed): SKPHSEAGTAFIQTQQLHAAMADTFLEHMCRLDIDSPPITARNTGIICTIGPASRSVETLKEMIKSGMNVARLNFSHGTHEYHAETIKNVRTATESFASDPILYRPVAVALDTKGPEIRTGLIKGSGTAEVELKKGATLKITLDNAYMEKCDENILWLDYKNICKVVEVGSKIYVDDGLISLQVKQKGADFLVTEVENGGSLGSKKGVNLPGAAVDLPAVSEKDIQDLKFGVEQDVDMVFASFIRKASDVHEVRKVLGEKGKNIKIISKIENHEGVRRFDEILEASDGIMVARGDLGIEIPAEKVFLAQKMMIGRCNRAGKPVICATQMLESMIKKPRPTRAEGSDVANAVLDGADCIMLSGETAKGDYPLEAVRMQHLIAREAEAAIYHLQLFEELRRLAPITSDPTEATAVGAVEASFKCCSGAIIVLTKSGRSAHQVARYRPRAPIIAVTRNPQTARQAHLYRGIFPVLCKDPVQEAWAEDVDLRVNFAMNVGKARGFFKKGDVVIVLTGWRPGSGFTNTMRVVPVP

[8] = system: MCF7; assay: Induction of apoptosis in human MCF7 cells assessed as early apoptotic cells at 100 nM incubated for 48 hrs by AnnexinV/PI staining based flow cytometry; assay type: functional
[9] = molecular target: T1, Pyruvate kinase PKM; assay: Activation of PKM2 (unknown origin) assessed as increase in tetramer formation by measuring scattering by Dynamic Light Scattering assay; details: filed as activator
Target sequence in this assay (P14618 2-531 limits assumed): as above

[10] = system: MCF7; assay: Induction of apoptosis in human MCF7 cells assessed as late apoptotic cells at 100 nM incubated for 48 hrs by AnnexinV/PI staining based flow cytometry; assay type: functional
[11] = system: MCF7; assay: Induction of apoptosis in human MCF7 cells assessed as necrotic cells at 100 nM incubated for 48 hrs by AnnexinV/PI staining based flow cytometry; assay type: functional
[12] = system: MCF7; assay: Induction of apoptosis in human MCF7 cells assessed as viable cells at 100 nM incubated for 48 hrs by AnnexinV/PI staining based flow cytometry; assay type: functional; details: read-out: Activity

SMILES: CCOC(=O)/C(=C\c1ccc(B(O)O)cc1)C(=O)c1sc(Nc2ccc(F)cc2)nc1-c1ccccc1
- IC50 [1]: 0.09 µM
- IC50 [2]: 5.58 µM
- IC50 [3]: 2.71 µM
- IC50 [4]: 36.6 µM
- EC50 [5]: 6.11 µM
- IC50 [6]: 29.4 µM

SMILES: CCOC(=O)/C(=C\c1ccc(B(O)O)cc1)C(=O)c1sc(Nc2ccc(OC)cc2)nc1N(C)C
- IC50 [1]: 0.57 µM
- IC50 [2]: 5.5 µM
- IC50 [3]: 2.72 µM
- IC50 [4]: 58.7 µM
- EC50 [5]: 8.17 µM
- IC50 [6]: 25.8 µM

SMILES: CCOC(=O)/C(=C\c1ccc(B(O)O)cc1)C(=O)c1sc(Nc2ccc(Cl)cc2)nc1N(C)C
- Activity [7]: Active
- Activity [8]: 8.81%
- Activity [9]: Active
- Activity [10]: 23.5%
- Activity [11]: 22.37%
- IC50 [1]: 2.82 µM
- IC50 [2]: 3.75 µM
- viability at 0.1 µM [12]: 45.3%
- IC50 [3]: 0.08 µM
- IC50 [4]: 34.9 µM
- EC50 [5]: 5.69 µM
- IC50 [6]: 23.9 µM

SMILES: COc1cccc2c1C(=O)c1c(O)c3c(c(O)c1C2=O)C[C@@](O)(C(=O)CO)C[C@@H]3O[C@H]1C[C@H](N)[C@H](O)[C@H](C)O1 [DOXORUBICIN]
- IC50 [1]: 3.03 µM
- IC50 [2]: 0.8 µM
- IC50 [4]: 1.3 µM
- IC50 [6]: 2.37 µM

SMILES: CCOC(=O)/C(=C\c1ccc(B(O)O)cc1)C(=O)c1sc(Nc2ccccc2)nc1N(C)C
- IC50 [1]: 6.36 µM
- IC50 [2]: 2.81 µM
- IC50 [3]: 1.5 µM
- IC50 [4]: 38 µM
- EC50 [5]: 7.15 µM
- IC50 [6]: 40.6 µM
